Active and inactive are the calls of the source. The calls are words filed in the database; no cut-off is given here.
Experiments:
Focal adhesion kinase 1 [1] = molecular target: T1, Focal adhesion kinase 1 (Homo sapiens, UniProt Q05397); experiment: Inhibition of human FAK phosphorylation in human HepG2 cells at 4 uM by Western blot analysis; format: cell-based
Outline: (§1)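 HepG2 cells treated, with DMSO as negative control (4 μM stated for p-FAK). Western blot for phospho-FAK, -PI3K, -Akt, -JNK and -STAT3 with GAPDH as loading control. Each phospho band is quantified by densitometry relative to its total protein. Means ± SEM of three experiments, with significance vs DMSO.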
Target sequence in this assay (Q05397 2-1052 limits assumed): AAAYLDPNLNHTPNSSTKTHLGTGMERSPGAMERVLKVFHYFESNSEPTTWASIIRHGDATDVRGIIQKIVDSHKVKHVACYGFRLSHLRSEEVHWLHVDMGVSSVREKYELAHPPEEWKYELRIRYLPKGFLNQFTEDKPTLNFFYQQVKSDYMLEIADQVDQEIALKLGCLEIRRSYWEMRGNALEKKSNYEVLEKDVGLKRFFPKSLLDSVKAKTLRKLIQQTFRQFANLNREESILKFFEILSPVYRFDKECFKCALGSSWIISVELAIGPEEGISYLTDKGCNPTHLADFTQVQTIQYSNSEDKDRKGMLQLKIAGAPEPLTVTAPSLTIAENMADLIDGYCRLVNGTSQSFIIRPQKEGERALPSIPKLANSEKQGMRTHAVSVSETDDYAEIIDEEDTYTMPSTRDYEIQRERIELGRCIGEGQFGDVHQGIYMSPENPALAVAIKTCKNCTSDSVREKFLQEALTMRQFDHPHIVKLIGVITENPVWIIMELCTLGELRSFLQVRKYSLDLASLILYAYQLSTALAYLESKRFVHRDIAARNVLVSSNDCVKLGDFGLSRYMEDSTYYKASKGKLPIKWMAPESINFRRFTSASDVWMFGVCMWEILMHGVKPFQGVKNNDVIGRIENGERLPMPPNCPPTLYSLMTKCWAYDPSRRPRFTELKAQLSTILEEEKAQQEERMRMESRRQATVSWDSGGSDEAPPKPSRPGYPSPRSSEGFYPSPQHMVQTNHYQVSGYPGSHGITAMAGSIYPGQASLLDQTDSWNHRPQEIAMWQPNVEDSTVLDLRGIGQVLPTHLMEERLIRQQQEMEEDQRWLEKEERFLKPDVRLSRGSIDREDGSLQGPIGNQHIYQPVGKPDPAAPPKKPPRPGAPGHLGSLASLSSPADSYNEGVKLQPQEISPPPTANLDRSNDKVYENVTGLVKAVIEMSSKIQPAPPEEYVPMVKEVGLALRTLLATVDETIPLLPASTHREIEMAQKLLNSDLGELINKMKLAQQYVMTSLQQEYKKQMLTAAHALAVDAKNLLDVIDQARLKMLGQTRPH

HepG2 [2] = experiment: Induction of cell cycle arrest in human HepG2 assessed as accumulation of cells at sub G1 phase at 3.78 uM incubated for 24 hrs by Flow cytometric analysis
HepG2 [3] = experiment: Induction of apoptosis in human HepG2 cells assessed as early apoptotic cells after 24 hrs by Annexin V/propidium iodide staining based assay (reference value: 0.33%); format: functional
Focal adhesion kinase 1 [4] = molecular target: T1, Focal adhesion kinase 1; experiment: Inhibition of FAK (unknown origin)
Target sequence in this assay (Q05397 whole entry): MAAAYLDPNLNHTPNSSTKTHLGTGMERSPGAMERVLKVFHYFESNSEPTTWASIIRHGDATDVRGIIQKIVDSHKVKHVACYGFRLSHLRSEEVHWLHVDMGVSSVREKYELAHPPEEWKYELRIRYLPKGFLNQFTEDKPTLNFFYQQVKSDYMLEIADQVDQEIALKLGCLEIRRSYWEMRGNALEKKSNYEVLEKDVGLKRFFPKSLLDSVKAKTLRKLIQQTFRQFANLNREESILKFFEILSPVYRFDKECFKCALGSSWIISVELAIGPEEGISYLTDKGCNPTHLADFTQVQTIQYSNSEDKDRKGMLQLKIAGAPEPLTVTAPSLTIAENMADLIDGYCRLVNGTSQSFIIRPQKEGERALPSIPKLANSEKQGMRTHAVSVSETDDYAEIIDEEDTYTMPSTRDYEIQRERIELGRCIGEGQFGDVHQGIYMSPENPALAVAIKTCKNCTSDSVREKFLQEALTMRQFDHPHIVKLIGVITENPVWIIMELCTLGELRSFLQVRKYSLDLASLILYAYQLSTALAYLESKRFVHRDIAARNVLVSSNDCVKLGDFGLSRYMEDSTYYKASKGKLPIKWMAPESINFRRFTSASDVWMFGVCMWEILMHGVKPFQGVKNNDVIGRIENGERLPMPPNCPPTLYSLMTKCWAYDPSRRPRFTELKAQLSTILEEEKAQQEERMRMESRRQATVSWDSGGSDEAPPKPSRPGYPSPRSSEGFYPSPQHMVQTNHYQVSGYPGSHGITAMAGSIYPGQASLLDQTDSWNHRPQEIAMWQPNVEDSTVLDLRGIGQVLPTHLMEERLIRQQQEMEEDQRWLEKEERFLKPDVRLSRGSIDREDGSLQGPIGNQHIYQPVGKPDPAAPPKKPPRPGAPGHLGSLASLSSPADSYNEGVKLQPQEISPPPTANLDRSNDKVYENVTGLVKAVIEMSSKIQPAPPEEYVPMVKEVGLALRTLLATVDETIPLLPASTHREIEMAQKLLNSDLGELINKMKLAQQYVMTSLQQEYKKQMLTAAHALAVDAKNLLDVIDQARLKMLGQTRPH

HepG2 [5] = experiment: Inhibition of PI3K in human HepG2 cells assessed as reduction in PI3K phosphorylation by Westernblot analysis; format: cell-based; outline: as §1
HepG2 [6] = experiment: Induction of apoptosis in human HepG2 cells assessed as necrotic cells after 24 hrs by Annexin V/propidium iodide staining based assay (reference value: 0.79%); format: functional
[7] = molecular target: RAC-alpha serine/threonine-protein kinase (Homo sapiens) (UniProt P31749); experiment: Inhibition of Akt in human HepG2 cells assessed as reduction in Akt phosphorylation by Westernblot analysis; format: cell-based; outline: as §1
RAC-alpha serine/threonine-protein kinase (Homo sapiens), sequence (P31749 whole entry): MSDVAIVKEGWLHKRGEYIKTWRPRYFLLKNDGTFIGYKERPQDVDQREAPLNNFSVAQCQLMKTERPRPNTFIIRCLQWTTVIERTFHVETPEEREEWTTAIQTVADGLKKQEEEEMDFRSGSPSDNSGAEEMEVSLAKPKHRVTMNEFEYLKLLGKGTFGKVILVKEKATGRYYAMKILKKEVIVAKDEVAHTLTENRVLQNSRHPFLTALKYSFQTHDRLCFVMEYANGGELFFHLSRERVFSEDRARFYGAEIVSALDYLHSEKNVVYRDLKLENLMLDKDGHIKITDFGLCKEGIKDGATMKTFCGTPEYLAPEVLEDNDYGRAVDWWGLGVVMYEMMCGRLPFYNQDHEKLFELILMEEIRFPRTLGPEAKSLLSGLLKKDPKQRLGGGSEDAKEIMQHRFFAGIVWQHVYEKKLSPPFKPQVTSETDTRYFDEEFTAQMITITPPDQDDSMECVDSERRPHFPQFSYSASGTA

Hep 3B2 = experiment: Antiproliferative activity against human Hep3B cells assessed as growth inhibition; format: functional, cell-based
HepG2 [8] = experiment: Induction of cell cycle arrest in human HepG2 assessed as accumulation of cells at S phase at 3.78 uM incubated for 24 hrs by Flow cytometric analysis; format: functional
[9] = molecular target: Signal transducer and activator of transcription 3 (Homo sapiens) (UniProt P40763); experiment: Inhibition of STAT3 in human HepG2 cells assessed as reduction in STAT3 phosphorylation by Westernblot analysis; format: cell-based; outline: as §1
Signal transducer and activator of transcription 3 (Homo sapiens), sequence (P40763 whole entry): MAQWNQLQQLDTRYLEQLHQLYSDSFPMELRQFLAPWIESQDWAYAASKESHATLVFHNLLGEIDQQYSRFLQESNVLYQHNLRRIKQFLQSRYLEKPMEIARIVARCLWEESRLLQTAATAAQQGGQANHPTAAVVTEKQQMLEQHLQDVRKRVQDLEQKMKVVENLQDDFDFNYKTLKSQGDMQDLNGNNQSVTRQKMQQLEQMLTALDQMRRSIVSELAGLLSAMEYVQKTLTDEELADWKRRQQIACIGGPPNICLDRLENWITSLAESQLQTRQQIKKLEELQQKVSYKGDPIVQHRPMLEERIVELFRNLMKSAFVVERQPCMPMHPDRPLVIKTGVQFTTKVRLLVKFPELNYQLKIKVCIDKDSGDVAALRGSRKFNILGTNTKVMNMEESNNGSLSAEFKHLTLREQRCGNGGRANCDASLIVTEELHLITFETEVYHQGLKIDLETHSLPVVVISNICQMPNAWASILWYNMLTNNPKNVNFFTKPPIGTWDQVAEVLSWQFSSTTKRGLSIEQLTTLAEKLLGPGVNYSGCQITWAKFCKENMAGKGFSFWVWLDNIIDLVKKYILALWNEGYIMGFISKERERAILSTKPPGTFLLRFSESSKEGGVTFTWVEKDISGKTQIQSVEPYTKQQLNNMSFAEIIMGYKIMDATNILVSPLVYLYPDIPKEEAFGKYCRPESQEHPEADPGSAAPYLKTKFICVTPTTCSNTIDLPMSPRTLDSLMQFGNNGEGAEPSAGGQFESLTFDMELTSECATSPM

HepG2 [10] = experiment: Induction of apoptosis in human HepG2 cells assessed as late apoptotic cells after 24 hrs by Annexin V/propidium iodide staining based assay (reference value: 0.09%); format: functional
HepG2 [11] = experiment: Antiproliferative activity against human HepG2 cells assessed as growth inhibition; format: functional, cell-based
[12] = molecular target: c-Jun N-terminal kinase, JNK (Homo sapiens) (UniProt P45983+P53779+P45984); experiment: Inhibition of JNK in human HepG2 cells assessed as reduction in JNK phosphorylation by Westernblot analysis; format: cell-based; outline: as §1

Compound | inhibition (Focal adhesion kinase 1 [1]) | IC50 (Focal adhesion kinase 1 [4]) [µM] | inhibition [7] | inhibition [9] | IC50 (HepG2 [11]) [µM] | inhibition [12] | Activity (HepG2 [2]) [%] | Activity (HepG2 [3]) [%] | inhibition (HepG2 [5]) | Activity (HepG2 [6]) [%] | IC50 (Hep 3B2) [µM] | Activity (HepG2 [8]) [%] | Activity (HepG2 [10]) [%]
Cn1c(SCC(=O)Nc2ccc(C(=O)O)cc2)nnc1-c1ccncc1 | – | – | – | – | 8.83 | – | – | – | – | – | 3.87 | – | –
CCn1c(SCC(=O)Nc2ccc(C(=O)O)cc2)nnc1-c1ccncc1 | – | – | – | – | 41 | – | – | – | – | – | 17.9 | – | –

These reach a lower IC50 (HepG2 [11]). Values come first.

inhibition (Focal adhesion kinase 1 [1]) | IC50 (Focal adhesion kinase 1 [4]) [µM] | inhibition [7] | inhibition [9] | IC50 (HepG2 [11]) [µM] | inhibition [12] | Compound | Activity (HepG2 [2]) [%] | Activity (HepG2 [3]) [%] | inhibition (HepG2 [5]) | Activity (HepG2 [6]) [%] | IC50 (Hep 3B2) [µM] | Activity (HepG2 [8]) [%] | Activity (HepG2 [10]) [%]
Active | 0.0364 | Active | Active | 4.72 | Active | C=CCn1c(SCC(=O)Nc2ccc(C(=O)O)cc2)nnc1-c1ccncc1 | – | – | Active | – | 2.88 | – | –
Active | 0.0181 | Active | Active | 3.78 | Active | O=C(CSc1nnc(-c2ccncc2)n1-c1ccccc1)Nc1ccc(C(=O)O)cc1 | 41.61 | 5.31 | Active | 12.59 | 4.83 | 54.11 | 23.71
– | – | – | – | 1.99 | – | COc1cccc2c1C(=O)c1c(O)c3c(c(O)c1C2=O)C[C@@](O)(C(=O)CO)C[C@@H]3O[C@H]1C[C@H](N)[C@H](O)[C@H](C)O1 [DOXORUBICIN] | – | – | – | – | 7.21 | – | –

— ChEMBL document CHEMBL4819057, “Discovery of antiproliferative and anti-FAK inhibitory activity of 1,2,4-triazole derivatives containing acetamido carboxylic acid skeleton” (Bioorg Med Chem Lett, 2021)
